Data on 2 molecules can be found in ChEMBL document CHEMBL3526125, “P-glycoprotein increases portal bioavailability of loperamide in mouse by reducing first-pass intestinal metabolism” (Drug Metab Dispos, 2013).

The nature of data set [1]: Portal bioavailability in P-gp competent CF-1 mouse at 0.23 mg/kg through oral gavage by LC-MS/MS analysis in presence of 1 mM ABT CYP3A inhibitor. The settings on record: in vivo. It counts as ADME, organism-based. Put shortly:
(§1)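 Mice received oral ABT 50 mg/kg 3 h before study, plus another 50 mg/kg co-administered with loperamide 0.23 mg/kg in 300 µL 0.9% NaCl with 1% EtOH. Portal and jugular sampling over 240 min. F_G = (portal minus systemic-returned mass)/dose, using portal flow 1.45 mL/min and blood:plasma ratio 0.71. n=6.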

The subject of data set [2] is CYP3A. Put plainly: Drug metabolism in P-gp competent CF-1 mouse intestine assessed as CYP3A-mediated […] by LC-MS/MS analysis. In kind it is ADME, tissue-based. Put shortly: (§2)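 Jejunum from fasted CF-1 or Mdr1a1-/- mice mounted in diffusion chambers in oxygenated KBR at 37°C; tissue used if TEER ≥250 Ω·cm². Apical loperamide 0.75–125 µM in KBR with 0.1% EtOH for 90 min. Monodemethyl- plus didemethyl-loperamide summed across tissue, AP and BL by LC-MS/MS. Fitted to Michaelis–Menten for Vmax and Km. n=3 mice × 4 tissues.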

A short description of data set [3]: AUC (0 to 240 mins) in P-gp deficient CF-1 mouse plasma at 0.23 mg/kg through oral gavage. In kind it is ADME, organism-based. Further details: time < 4 hr, dose 0.23 mg/kg, route oral. Put shortly:
(§3)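 Male CF-1 (P-gp competent) or Mdr1a1-/- mice, overnight-fasted, on ketamine/xylazine anesthesia held at 37°C, portal vein-cannulated. Loperamide 0.23, 0.47 or 0.95 mg/kg by oral gavage in 300 µL 0.9% NaCl with 1% EtOH. Serial 20 µL portal blood samples over 240 min. Plasma loperamide quantified by LC-MS/MS. AUC0–240 min reported as mean ± SD, n=6.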

Data set [4] in a line: Portal bioavailability in P-gp deficient CF-1 mouse at 0.94 mg/kg through oral gavage. It counts as ADME, organism-based. The settings on record: in vivo. Put shortly:
(§4)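 Portal vein-cannulated, anesthetized CF-1 or Mdr1a1-/- mice given oral loperamide 0.23, 0.47 or 0.94 mg/kg. Portal and systemic plasma converted to blood concentration using a blood:plasma ratio of 0.71. M_portal = Q_portal (1.45 mL/min) × AUC_portal(0–4 h). M_systemic is subtracted to give M_absorbed, and F_G = M_absorbed/dose. n=6.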

The subject of data set [5] is CYP3A. The data set is described as follows: Drug metabolism in P-gp deficient CF-1 mouse intestine assessed as CYP3A-mediated […] by LC-MS/MS analysis. It counts as ADME, tissue-based. Put shortly: as §2
Data set [6] is described as follows: AUC (0 to 240 mins) in P-gp competent CF-1 mouse plasma at 0.23 mg/kg through oral gavage. It counts as ADME, organism-based. Further details: time < 4 hr, dose 0.23 mg/kg, route oral. Put shortly: as §3
A short description of data set [7]: Portal bioavailability in P-gp deficient CF-1 mouse at 0.23 mg/kg through oral gavage. In kind it is ADME, organism-based. The settings on record: in vivo. Put shortly: as §4
The nature of data set [8]: AUC in P-gp competent CF-1 mouse plasma at 0.47 mg/kg through systemic exposure. It counts as ADME, organism-based. Further details: dose 0.47 mg/kg. Put shortly:
(§5)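 Overnight-fasted, ketamine/xylazine-anesthetized CF-1 or Mdr1a1-/- mice with jugular vein cannulae. Loperamide 0.23 or 0.47 mg/kg by oral gavage in 300 µL 0.9% NaCl with 1% EtOH. Jugular blood (20 µL) taken at 10, 30, 60, 120, 180 and 240 min. Plasma loperamide measured by LC-MS/MS. AUC0–240 min, n=6.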

Data set [9] in a line: AUC (0 to 240 mins) in P-gp competent CF-1 mouse plasma at 0.94 mg/kg through oral gavage. It counts as ADME, organism-based. On the set-up: time < 4 hr, dose 0.94 mg/kg, route oral. Put shortly: as §3
Data set [10] can be described thus: AUC in P-gp competent CF-1 mouse plasma at 0.23 mg/kg through systemic exposure. It counts as ADME, organism-based. On the set-up: dose 0.23 mg/kg. Put shortly: as §5
The nature of data set [11]: Drug metabolism in P-gp deficient CF-1 mouse intestine assessed as CYP3A-mediated metabolite formation […]. It counts as ADME, tissue-based. The following applies: excised jejunum tissue.
The nature of data set [12]: Portal bioavailability in P-gp competent CF-1 mouse at 0.47 mg/kg through oral gavage. In kind it is ADME, organism-based. The settings on record: in vivo. Put shortly:
as §4

The nature of data set [13]: Drug metabolism in P-gp competent CF-1 mouse intestine assessed as CYP3A-mediated metabolite formation […]. In kind it is ADME, tissue-based. The following applies: excised jejunum tissue.
Data set [14] is described as follows: Portal bioavailability in P-gp deficient CF-1 mouse at 0.23 mg/kg through oral gavage by LC-MS/MS analysis in presence of 1 mM ABT CYP3A inhibitor. In kind it is ADME, organism-based. The settings on record: in vivo. Put shortly:
as §1

Data set [15] is described as follows: Portal bioavailability in P-gp deficient CF-1 mouse at 0.47 mg/kg through oral gavage. It counts as ADME, organism-based. The following applies: in vivo. Put shortly: as §4
The nature of data set [16]: Portal bioavailability in P-gp competent CF-1 mouse at 0.23 mg/kg through oral gavage. In kind it is ADME, organism-based. The following applies: in vivo. Put shortly: as §4
Data set [17] can be described thus: AUC in P-gp deficient CF-1 mouse plasma at 0.47 mg/kg through systemic exposure. It counts as ADME, organism-based. On the set-up: dose 0.47 mg/kg. Put shortly:
as §5

Data set [18] in a line: AUC (0 to 240 mins) in P-gp competent CF-1 mouse plasma at 0.47 mg/kg through oral gavage. Further details: time < 4 hr, dose 0.47 mg/kg, route oral. In kind it is ADME, organism-based. Put shortly:
as §3

Data set [19] can be described thus: AUC (0 to 240 mins) in P-gp deficient CF-1 mouse plasma at 0.94 mg/kg through oral gavage. In kind it is ADME, organism-based. Further details: time < 4 hr, dose 0.94 mg/kg, route oral. Put shortly:
as §3

Data set [20] in a line: AUC in P-gp deficient CF-1 mouse plasma at 0.23 mg/kg through systemic exposure. In kind it is ADME, organism-based. Further details: dose 0.23 mg/kg. Put shortly:
as §5

A short description of data set [21]: AUC (0 to 240 mins) in P-gp deficient CF-1 mouse plasma at 0.47 mg/kg through oral gavage. On the set-up: time < 4 hr, dose 0.47 mg/kg, route oral. It counts as ADME, organism-based. Put shortly: as §3
Data set [22] is described as follows: AUC (0 to 120 mins) in P-gp competent CF-1 mouse plasma at 0.4 mg/kg through oral gavage in presence of 1 mM ABT CYP3A inhibitor. In kind it is ADME, organism-based. Further details: time < 2 hr, dose 0.4 mg/kg, route oral.
The nature of data set [23]: AUC (0 to 120 mins) in P-gp competent CF-1 mouse plasma at 0.4 mg/kg through oral gavage. In kind it is ADME, organism-based. On the set-up: time < 2 hr, dose 0.4 mg/kg, route oral. Put shortly:
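Mice were anaesthetised with IP ketamine 140 mg/kg and xylazine 15 mg/kg, kept at 37°C, and portal vein-cannulated. Pretreatment was saline or oral ABT at 50 mg/kg. Portal-circulation AUC0–120 min was calculated.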

The nature of data set [24]: Drug metabolism in P-gp competent CF-1 mouse intestine assessed as CYP3A-mediated metabolite formation measured per cm'2 of tissue by LC-MS/MS analysis in presence of 100 uM Cyp3a oxidative metabolism inhibitor troleandomycin. It counts as ADME, tissue-based.
Data set [25] in a line: Drug metabolism in P-gp deficient CF-1 mouse intestine assessed as CYP3A-mediated metabolite formation measured per cm'2 of tissue by LC-MS/MS analysis in presence of 100 uM Cyp3a oxidative metabolism inhibitor troleandomycin. In kind it is ADME, tissue-based.

SMILES strings stand for the structures.

For orientation: Km means the substrate concentration at which the rate is half of its maximum. As a reminder, the AUC(0-t) is the area under the concentration-time curve up to a stated or last time point. What is called AUC is concentration integrated over time. The low end stands for low exposure, the high end for high exposure. As to `CN(C)C(=O)C(CCN1CCC(O)(c2ccc(Cl)cc2)CC1)(c1ccccc1)c1ccccc1` [LOPERAMIDE], the Fg in data set [1] amounted to 3.6%; in data set [4], 17%; in [7] it was 0.4%; in data set [12], 1.7%; in data set [14], 28%; in data set [15] it was 1.1%. This molecule also had a Fg in data set [16] of 2.6%. In addition, the figures for the Km with CYP3A [2] and with CYP3A [5] were 22 µM and 4.5 µM, respectively. For the same molecule, the AUC(0-t) at 4 h was 1.5 ng·h/mL in data set [3]; 4.43 ng·h/mL in [6]; 81.7 ng·h/mL in data set [9]; 4.48 ng·h/mL in [18]; 95 ng·h/mL in data set [19]; 7 ng·h/mL in data set [21]. In addition, the AUC is 0.517 ng·h/mL in data set [8], 0.933 ng·h/mL in [10], 4.33 ng·h/mL in data set [17] and 1.03 ng·h/mL in [20]. Besides, the Vmax is 30 pmol/min/cm² in data set [11] and 31 pmol/min/cm² in [13].

For `C[C@]12CC[C@H]3[C@@H](CCC4=CC(=O)CC[C@@]43C)[C@@H]1CC[C@@H]2O` [TESTOSTERONE], the figures for the AUC(0-t) at 2 h in data set [22] and in data set [23] were 1 ng·h/mL and 43.3 ng·h/mL, respectively. Besides, the Vmax in data set [24] and in data set [25] was 0.5 pmol/min each time.
